Reference: ChEMBL document CHEMBL3112513, “Synthesis, docking and pharmacological evaluation of novel indole based potential atypical antipsychotics” (2014)
Activity calls are given as the source filed them. The rule behind the calls is not given here.

Legend:
Mus musculus [1] = assay: Antipsychotic activity in albino lyka mouse assessed as reversal of apomorphine-induced stereotypy at 5 to 10 mg/kg, ip administered 10 mins prior to apomorphine challenge measured 10 to 30 mins post challenge; type: functional, organism-based
Procedure, shortened: (§1)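 Mice (same animals as the climbing test) dosed ip with test agent, saline vehicle or clozapine; apomorphine 2.5 mg/kg given 10 min later. Each mouse was placed in an inverted 500 ml beaker for 60 s at 10, 15, 20, 25 and 30 min post-apomorphine. Scored 1 (rearing, sniffing, grooming) or 2 (licking, biting). Three doses per compound, chosen by initial titration.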

Mus musculus [2] = assay: Antipsychotic activity in ip dosed albino lyka mouse assessed as reversal of apomorphine-induced mesh climbing response administered 10 mins prior to apomorphine challenge measured 10 to 30 mins post challenge; type: functional
Procedure, shortened: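 Test agent, saline or clozapine given ip; apomorphine 2.5 mg/kg ip 10 min later. Mice were placed in a mesh cage for 60 s at 10, 15, 20, 25 and 30 min post-apomorphine, with a naive baseline recorded first. Climbing scored 1 (one to three paws on mesh) or 2 (all four paws). Mean score per group.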

Mus musculus [3] = assay: Antipsychotic activity in albino lyka mouse assessed as reversal of apomorphine-induced stereotypy at 2.5 to 5 mg/kg, ip administered 10 mins prior to apomorphine challenge measured 10 to 30 mins post challenge; type: functional, organism-based
Procedure, shortened: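 Mice given test compound, vehicle or clozapine i.p., then apomorphine 2.5 mg/kg i.p. 10 min later. Each mouse placed in an inverted 500 ml beaker for 60 s at 10, 15, 20, 25 and 30 min after apomorphine. Scored 1 (rearing, sniffing, grooming) or 2 (licking, biting), reported as mean score. Same mice as mesh-climbing test. Three dose levels, chosen by initial titration.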

Mus musculus [4] = assay: Antipsychotic activity in albino lyka mouse assessed as reversal of apomorphine-induced stereotypy at 2 to 7.5 mg/kg, ip administered 10 mins prior to apomorphine challenge measured 10 to 30 mins post challenge; type: functional, organism-based; procedure, shortened: as §1
Mus musculus [5] = assay: Antipsychotic activity in albino lyka mouse assessed as reversal of apomorphine-induced stereotypy at 2.5 to 7.5 mg/kg, ip administered 10 mins prior to apomorphine challenge measured 10 to 30 mins post challenge; type: functional, organism-based; procedure, shortened: as §1

SMILES | Activity (Mus musculus [1]) | ED50 (Mus musculus [2]) | Activity (Mus musculus [3]) | Activity (Mus musculus [4]) | Activity (Mus musculus [5])
Clc1ccc(NCCCOc2ccccc2-c2cc3ccccc3[nH]2)cc1 | inactive | 7.23 mg/kg |  |  | 
CN1CCN(C2=Nc3cc(Cl)ccc3Nc3ccccc32)CC1 [CLOZAPINE] |  | 3.07 mg/kg | inactive |  | 
Clc1ccc(NCCCOc2ccc(-c3cc4ccccc4[nH]3)cc2)cc1 |  | 1.8 mg/kg |  | inactive | 
COc1ccc(NCCCOc2ccc(-c3cc4ccccc4[nH]3)cc2)cc1 |  | 1.9 mg/kg |  |  | Active
Clc1ccccc1NCCCOc1ccccc1-c1cc2ccccc2[nH]1 | inactive | 6.23 mg/kg |  |  | 
COc1ccccc1NCCCOc1ccc(-c2cc3ccccc3[nH]2)cc1 |  | 1.7 mg/kg |  |  | Active
Clc1ccccc1NCCCOc1ccc(-c2cc3ccccc3[nH]2)cc1 |  | 1.6 mg/kg |  | inactive | 
